Measurements from ChEMBL document CHEMBL4359883, “4(1H)-quinolone derivatives overcome acquired resistance to anti-microtubule agents by targeting the colchicine site of β-tubulin” (Eur J Med Chem, 2019).
Calls of active or inactive are those of the source. The calls are words filed in the database; no cut-off is given here.

Tests used:
[1] = Selectivity index, ratio of IC50 for human KBtax cells to IC50 for human KB cells; assay type: functional
[2] = Antiproliferative activity against human 37T cells assessed as reduction in cell viability after 72 hrs by MTS assay; assay type: functional, cell-based
In short: (§1)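 Cells plated at 2000/well, cultured overnight, then exposed to a range of compound concentrations for 72 h. MTS reagent added for 1–4 h at 37 °C and absorbance read at 490 nm. Cultured in RPMI 1640 or DMEM with 10% heat-inactivated FBS under 5% CO2. Data are the mean of three determinations.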

[3] = Selectivity index, ratio of IC50 for human KB/VCR cells to IC50 for human KB cells; assay type: functional
[4] = Toxicity in Balb/c mouse xenografted with human KBtax cells assessed as serum creatinine level at 8 mg/kg, ip administered 3 times per week and measured after 21 days (reference value: 0.22 +/- 0.02 mg/dl); assay type: organism-based; conditions: in vivo, 504 h
[5] = Antitumour activity against human KBtax cells xenografted in Balb/c mouse assessed as reduction in tumour size at 8 mg/kg, ip administered 3 times per week and measured after 21 days (reference value: 1109 +/- 128.3 mm3); assay type: functional
Homo sapiens [6] = species on record: Homo sapiens; test: Induction of mitotic arrest in human KBtax cells assessed as increase in cyclin-B1 expression at 30 to 60 nM after 24 hrs by immunoblotting analysis; assay type: functional, cell-based
NCI-H1975 [7] = test: Antiproliferative activity against human NCI-H1975 cells assessed as reduction in cell viability after 72 hrs by MTS assay; assay type: functional, cell-based; conditions: NCI-H1975, 72 h; in short: as §1
[8] = Antiproliferative activity against human KB/VCR cells assessed as reduction in cell viability after 72 hrs by MTS assay; assay type: functional, cell-based; in short: as §1
[9] = Antiproliferative activity against human CCRF-CEM/VBL cells assessed as reduction in cell viability after 72 hrs by MTS assay; assay type: functional, cell-based; in short: as §1
[10] = Antiproliferative activity against human KBtax cells assessed as reduction in cell viability after 72 hrs by MTS assay; assay type: functional, cell-based; in short: as §1
CCRF-CEM = test: Antiproliferative activity against human CCRF-CEM cells assessed as reduction in cell viability after 72 hrs by MTS assay; assay type: functional, cell-based; in short: as §1
Homo sapiens [11] = species on record: Homo sapiens; test: Induction of apoptosis in human KBtax cells assessed as PARP cleavage at 30 to 60 nM after 24 hrs by immunoblotting analysis; assay type: functional, cell-based
BT-549 = test: Antiproliferative activity against human BT549 cells assessed as reduction in cell viability after 72 hrs by MTS assay; assay type: functional, cell-based; conditions: BT-549, 72 h; in short: as §1
KB = test: Antiproliferative activity against human KB cells assessed as reduction in cell viability after 72 hrs by MTS assay; assay type: functional, cell-based; in short: as §1
[12] = Selectivity index, ratio of IC50 for human CCRF-CEM/VBL cells to IC50 for human CCRF-CEM cells; assay type: functional
MDA-MB-231 = test: Antiproliferative activity against human MDA-MB-231 cells assessed as reduction in cell viability after 72 hrs by MTS assay; assay type: functional, cell-based; conditions: MDA-MB-231, 72 h; in short: as §1
NCI-H1975 [13] = test: Antitumour activity against human NCI-H1975 cells xenografted in Balb/c mouse assessed as tumour size at 8 mg/kg, ip administered three times per week and measured on day 21 (reference value: 2153 +/- 126.3 mm3); assay type: functional
In short: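 H1975 tumours grown in the right flank of 6-week-old BALB/c nude mice. DMSO vehicle or 4 or 8 mg/kg compound in DMSO given ip three times weekly. Tumour volume calculated as 0.5W²L before each dose and compared on day 21.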

Hs-578T = test: Antiproliferative activity against human Hs578T cells assessed as reduction in cell viability after 72 hrs by MTS assay; assay type: functional, cell-based; in short: as §1
Tubulin (Homo sapiens) [14] = biological target: T1, Tubulin (Homo sapiens) (UniProt P68371+Q9H4B7+P0DPH7+P68366+Q13509+Q71U36+P04350+Q3ZCM7+P07437+P68363+Q9BQE3+Q6PEY2+Q13885+Q9BVA1+Q9BUF5); test: Inhibition of microtubule polymerization in human NCI-H1975 cells at 25 nM after 6 hr followed by DAPI staining based confocal microscopic analysis; assay type: cell-based
In short: (§2)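 Cells exposed for 6 h, fixed in 3.7% paraformaldehyde, permeabilized with 0.1% Triton X-100. Stained with anti-α-tubulin (1:1000) overnight at 4 °C, FITC secondary 1 h at 37 °C, nuclei counterstained with DAPI. Imaged by confocal laser scanning microscopy.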

[15] = Antiproliferative activity against human OECM1 cells assessed as reduction in cell viability after 72 hrs by MTS assay; assay type: functional, cell-based; conditions: OECM1, 72 h; in short: as §1
CL1-0 [16] = test: Induction of morphological changes in human CL1-0 cells assessed as disruption of mitotic spindle arrangement at 20 nM after 6 hrs by DAPI staining based confocal microscopic analysis; assay type: functional, cell-based; in short: as §2
NCI-H1975 [17] = test: Induction of apoptosis in human NCI-H1975 cells assessed as PARP cleavage at 40 nM by immunoblotting analysis; assay type: functional, cell-based; conditions: TDE = time-dependent effect
[18] = Cytotoxicity against human bronchial epithelial cells assessed as reduction in cell viability after 72 hrs by MTS assay; assay type: cell-based
In short: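 Cells plated at 2000 per well, cultured overnight, then exposed to a range of compound concentrations for 72 h. MTS reagent added, 1–4 h at 37 °C, absorbance read at 490 nm. Mean of three determinations.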

NCI-H1975 [19] = test: Induction of apoptosis in human NCI-H1975 cells assessed as caspase 8 activation at 40 to 80 nM after 24 hrs by immunoblotting analysis; assay type: functional, cell-based
HCT-116 = test: Antiproliferative activity against human HCT116 cells assessed as reduction in cell viability after 72 hrs by MTS assay; assay type: functional, cell-based; conditions: HCT-116, 72 h; in short: as §1
CL1-0 [20] = test: Induction of apoptosis in human CL1-0 cells assessed as caspase 8 activation at 20 to 40 nM after 24 hrs by immunoblotting analysis; assay type: functional, cell-based
NCI-H1975 [21] = test: Antitumour activity against human NCI-H1975 cells xenografted in Balb/c mouse assessed as reduction in tumour size at 4 mg/kg, ip administered 3 times per week and measured on day 25 (reference value: 1749 +/- 234.5 mm3); assay type: functional
CL1-0 [22] = test: Induction of apoptosis in human CL1-0 cells assessed as bax protein expression after 24 hrs by immunoblotting analysis; assay type: functional, cell-based
NCI-H1975 [23] = test: Induction of mitotic arrest in human NCI-H1975 cells assessed as increase in phospho-histone H3 expression at 40 to 80 nM after 24 hrs by immunoblotting analysis; assay type: functional, cell-based
CL1-0 [24] = test: Antiproliferative activity against human CL1-0 cells assessed as reduction in cell viability after 72 hrs by MTS assay; assay type: functional, cell-based; conditions: CL1-0, 72 h; in short: as §1
Tubulin (Homo sapiens) [25] = biological target: T1, Tubulin (Homo sapiens); test: Inhibition of microtubule polymerization in human NCI-H1975 cells at 40 nM after 1 hr followed by exposure to cold and measured at 5 to 60 mins immunofluorescence based assay; assay type: cell-based
In short: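 H1975 cells pretreated with 40 nM for 1 h, held cold for 30 min, then returned to 37 °C for varying times. Fixed and stained for α-tubulin by immunofluorescence with DAPI counterstain, then imaged by confocal microscopy.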

CL1-0 [26] = test: Induction of apoptosis in human CL1-0 cells assessed as cleaved caspase 9 after 24 hrs by immunoblotting analysis; assay type: functional, cell-based
MOLT-4 = test: Antiproliferative activity against human MOLT4 cells assessed as reduction in cell viability after 72 hrs by MTS assay; assay type: functional, cell-based; conditions: MOLT-4, 72 h; in short: as §1

| SMILES | Ratio IC50 [1] | IC50 [2] | Ratio IC50 [3] | IC50 (NCI-H1975 [7]) | IC50 [8] | IC50 [9] | IC50 [10] | IC50 (CCRF-CEM) | IC50 (BT-549) | IC50 (KB) | Ratio IC50 [12] | IC50 (MDA-MB-231) | IC50 (Hs-578T) | also measured |
| --- | --- | --- | --- | --- | --- | --- | --- | --- | --- | --- | --- | --- | --- | --- |
| CCOC(=O)c1ccc2[nH]c(-c3cccc(F)c3)cc(=O)c2c1 | 0.88 | 22 nM | 1 | 24 nM | 35 nM | 16 nM | 30 nM | 20 nM | 21 nM | 34 nM | 0.8 | 35 nM | 34 nM | Activity [4]: 0.26 mg/dL; Activity [5]: 528.4 mm3; Activity (Homo sapiens [6]): Active; Activity (Homo sapiens [11]): Active; Activity (NCI-H1975 [13]): 972.5 mm3; inhibition (Tubulin (Homo sapiens) [14]): Active |
| CCOC(=O)c1ccc2nc(-c3ccccc3)cc(O)c2c1 | 0.81 | 34 nM | 1 | 33 nM | 37 nM | 44 nM | 30 nM | 45 nM | 33 nM | 37 nM | 0.97 | 55 nM | 41 nM | IC50 [15]: 52 nM; Activity (CL1-0 [16]): Active; Activity (NCI-H1975 [17]): Tde; IC50 [18]: > 10 µM; Activity (NCI-H1975 [19]): inactive; IC50 (HCT-116): 50 nM; Activity (CL1-0 [20]): inactive; Activity (NCI-H1975 [21]): 871.3 mm3; Activity (CL1-0 [22]): Dose-dependent effect; Activity (NCI-H1975 [23]): Active; IC50 (CL1-0 [24]): 16 nM; Activity (Tubulin (Homo sapiens) [25]): Active; Activity (CL1-0 [26]): Dose-dependent effect; IC50 (MOLT-4): 38 nM |
